Experimental data reported in ChEMBL document CHEMBL1136138, “HIV protease inhibitors with picomolar potency against PI-Resistant HIV-1 by extension of the P3 substituent” (Bioorg Med Chem Lett, 2003).

Experiments:
Cytochrome P450 3A4 = Cytochrome P450 3A4 (Homo sapiens, UniProt P08684); experiment: In vitro inhibition of human liver microsome Cytochrome P450 3A4
[1] = In vitro intrinsic clearance in human liver microsome; format: ADME; conditions: liver microsomes
[2] = Cmax was determine after peroral administration at 5 mg/kg in dog; format: ADME, organism-based, Canis lupus familiaris; parameters: dose 5 mg/kg, route oral; conditions: in vivo, po
Cytochrome P450 2C9 = Cytochrome P450 2C9 (Homo sapiens, UniProt P11712); experiment: In vitro inhibition of human liver microsome Cytochrome P450 2C9; format: ADME, microsomes
[3] = Oral bioavailability in dog (dose 5 mg/kg); format: ADME, organism-based, Canis lupus familiaris; conditions: in vivo
[4] = target: T1, Human immunodeficiency virus type 1 protease (Human immunodeficiency virus 1, UniProt Q72874); experiment: Inhibitory activity against HIV-1 Protease from PI-resistant HIV-1 (strain V-18C)
[5] = Plasma clearance after peroral administration at 5 mg/kg in dog; format: ADME, organism-based, Canis lupus familiaris; parameters: dose 5 mg/kg, route oral; conditions: po, read-out: Clp
MT4 [6] = experiment: Compound was tested for their ability to inhibit spread of PI-resistant HIV-1 (strain Q-18C) viral infection in MT-4 human T-lymphoidcell; format: functional; conditions: read-out: CIC95
Outline: (§1)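 Spread of infection was measured in MT4 human T-lymphoid cells infected with viral constructs derived from the resistant clinical strains. The value is CIC95, the concentration that inhibits 95% of viral spread. "≤" and "≥" values are the lowest and highest concentrations tested.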

[7] = target: T1, Human immunodeficiency virus type 1 protease; experiment: Inhibitory activity against HIV-1 Protease from PI-resistant HIV-1 (strain K-60C)
MT4 [8] = experiment: Compound was tested for their ability to inhibit spread of PI-resistant HIV-1 (strain K-60C) viral infection in MT-4 human T-lymphoidcell; format: functional; conditions: read-out: CIC95; outline: as §1
MT4 [9] = experiment: Compound was tested for their ability to inhibit spread of wild-type NL4-3 viral infection in MT-4 human T-lymphoidcell; format: functional; conditions: read-out: CIC95
Outline: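 Viral spread assay in MT4 human T-lymphoid cells infected with a viral construct derived from wild-type NL4-3. The read-out is CIC95, the concentration that blocks 95% of the spread of infection. Values marked ≤ or ≥ are the lowest or highest concentrations tested.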

Cytochrome P450 2D6 = Cytochrome P450 2D6 (Homo sapiens, UniProt P10635); experiment: In vitro inhibition of human liver microsome Cytochrome P450 2D6; format: ADME, microsomes
[10] = Half life period was determine after peroral administration at 5 mpk in dog; format: ADME, organism-based, Canis lupus familiaris; conditions: in vivo, po, 5 mg/kg
[11] = target: T1, Human immunodeficiency virus type 1 protease; experiment: Inhibitory activity against HIV-1 Protease from PI-resistant HIV-1 (strain Q-18C)
[12] = target: T1, Human immunodeficiency virus type 1 protease; experiment: Inhibitory activity against HIV-1 Protease from wild-type NL4-3 virus
MT4 [13] = experiment: Compound was tested for their ability to inhibit spread of PI-resistant HIV-1 (strain V-60C) viral infection in MT-4 human T-lymphoidcell; format: functional; conditions: read-out: CIC95; outline: as §1
[14] = (§2) Area under curve was determine after peroral administration at 5 mpk in dog; format: ADME, organism-based, Canis lupus familiaris; conditions: in vivo, po, 5 mg/kg
Canis familiaris [15] = experiment: (§3) Plasma clearance after peroral administration at 10 mpk in dog; format: ADME, organism-based, Canis lupus familiaris; conditions: in vivo, po, 10 mg/kg
[16] = Cmax was determine after peroral administration at 10 mpk in dog; format: ADME, organism-based, Canis lupus familiaris; parameters: dose 10 mpk, route oral; conditions: in vivo, po, 10 mg/kg
[17] = Oral bioavailability in dog (dose 10 mg/kg); format: ADME, organism-based, Canis lupus familiaris; conditions: in vivo
[18] = Half life period was determine after peroral administration at 10 mpk in dog; format: ADME, organism-based, Canis lupus familiaris; conditions: in vivo, po, 10 mg/kg
Canis familiaris [19] = experiment: (§4) Area under curve was determine after peroral administration at 10 mpk in dog; format: ADME, organism-based, Canis lupus familiaris; conditions: in vivo, po, 10 mg/kg
[20] = Half life period was determine after peroral administration at 10 mpk in Rhesus; format: ADME, organism-based; conditions: cercopithecidae, in vivo, po, 10 mg/kg
Canis familiaris [21] = experiment: Plasma clearance after peroral administration at 5 mpk in dog; format: ADME, organism-based, Canis lupus familiaris; conditions: in vivo, po, 5 mg/kg
[22] = Plasma clearance after peroral administration at 10 mpk in Rhesus; format: ADME, organism-based; conditions: cercopithecidae, po, 10 mg/kg, read-out: Clp
[23] = Area under curve was determine after peroral administration at 10 mpk in Rhesus; format: ADME; conditions: cercopithecidae, in vivo, po, 10 mg/kg
[24] = Oral bioavailability in Rhesus monkey (dose 10 mg/kg p.o.); format: ADME, organism-based, Macaca mulatta; conditions: in vivo
[25] = Cmax was determine after peroral administration at 5 mpk in dog; format: ADME, organism-based, Canis lupus familiaris; parameters: dose 5 mpk, route oral; conditions: in vivo, po, 5 mg/kg
[26] = Oral bioavailability after peroral administration at 5 mpk in Dog; format: ADME, organism-based, Canis lupus familiaris; conditions: in vivo, 5 mg/kg
Canis familiaris [27] = experiment: as §2; format: ADME, organism-based, Canis lupus familiaris; conditions: in vivo, po, 5 mg/kg
[28] = Cmax was determine after peroral administration at 10 mpk in Rhesus; format: ADME, organism-based; parameters: dose 10 mpk, route oral; conditions: cercopithecidae, in vivo, po, 10 mg/kg
MT4 [29] = experiment: Compound was testedm for their ability to inhibit spread of PI-resistant HIV-1 (strain V-60C) viral infection in MT-4 human T-lymphoidcell; format: functional; conditions: read-out: CIC95; outline: as §1
[30] = as §3; format: ADME, organism-based, Canis lupus familiaris; conditions: plasma, po, 10 mg/kg, read-out: Clp
[31] = as §4; format: ADME, organism-based, Canis lupus familiaris; conditions: in vivo, po, 10 mg/kg

Sequence of Cytochrome P450 2D6 (P10635 whole entry): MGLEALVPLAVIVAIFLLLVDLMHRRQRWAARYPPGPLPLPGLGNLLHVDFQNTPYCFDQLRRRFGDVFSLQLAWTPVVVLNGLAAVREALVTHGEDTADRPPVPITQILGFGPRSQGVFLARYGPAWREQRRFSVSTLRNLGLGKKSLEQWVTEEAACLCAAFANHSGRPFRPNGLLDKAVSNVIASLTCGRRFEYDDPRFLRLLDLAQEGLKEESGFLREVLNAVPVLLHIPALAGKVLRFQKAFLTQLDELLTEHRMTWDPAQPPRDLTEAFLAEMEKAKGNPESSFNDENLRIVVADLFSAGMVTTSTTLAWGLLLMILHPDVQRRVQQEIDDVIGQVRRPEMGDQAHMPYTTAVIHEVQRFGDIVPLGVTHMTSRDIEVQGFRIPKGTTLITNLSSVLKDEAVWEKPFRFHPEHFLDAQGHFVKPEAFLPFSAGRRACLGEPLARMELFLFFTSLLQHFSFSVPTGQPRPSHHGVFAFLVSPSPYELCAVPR
Sequence of Cytochrome P450 3A4 (P08684 whole entry): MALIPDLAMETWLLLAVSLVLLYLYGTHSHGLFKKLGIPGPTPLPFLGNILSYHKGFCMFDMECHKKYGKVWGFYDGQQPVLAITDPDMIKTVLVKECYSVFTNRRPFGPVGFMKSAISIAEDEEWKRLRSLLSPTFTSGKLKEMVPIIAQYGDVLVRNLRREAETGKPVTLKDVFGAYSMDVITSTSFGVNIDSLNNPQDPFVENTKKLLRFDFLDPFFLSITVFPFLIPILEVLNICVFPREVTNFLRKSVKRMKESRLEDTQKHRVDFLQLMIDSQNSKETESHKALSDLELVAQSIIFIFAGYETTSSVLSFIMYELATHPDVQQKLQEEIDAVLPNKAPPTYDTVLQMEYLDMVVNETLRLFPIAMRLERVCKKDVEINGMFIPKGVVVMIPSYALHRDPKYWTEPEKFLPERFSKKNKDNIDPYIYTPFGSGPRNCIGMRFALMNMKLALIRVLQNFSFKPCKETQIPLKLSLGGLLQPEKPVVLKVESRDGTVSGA
Sequence of Cytochrome P450 2C9 (P11712 whole entry): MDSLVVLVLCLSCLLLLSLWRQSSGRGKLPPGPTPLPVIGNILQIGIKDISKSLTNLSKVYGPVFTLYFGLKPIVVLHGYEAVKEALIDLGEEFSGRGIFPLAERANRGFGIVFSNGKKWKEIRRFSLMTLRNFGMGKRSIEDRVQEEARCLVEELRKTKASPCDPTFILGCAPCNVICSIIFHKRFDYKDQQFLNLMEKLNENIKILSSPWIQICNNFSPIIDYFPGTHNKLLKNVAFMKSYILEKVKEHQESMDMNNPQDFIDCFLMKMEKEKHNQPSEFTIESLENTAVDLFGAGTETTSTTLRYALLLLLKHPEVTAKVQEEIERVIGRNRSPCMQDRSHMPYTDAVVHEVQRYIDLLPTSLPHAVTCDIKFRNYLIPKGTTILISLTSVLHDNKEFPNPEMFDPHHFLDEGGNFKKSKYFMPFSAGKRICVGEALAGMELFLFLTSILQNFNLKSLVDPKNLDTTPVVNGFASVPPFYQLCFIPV

Row | Compound | IC50 (Cytochrome P450 3A4) [nM] | CLint scaled [1] [mL/min/kg] | Cmax [2] [µM] | IC50 (Cytochrome P450 2C9) [nM] | bioavailability [3] [%] | IC50 [4] [nM] | IC95 (MT4 [6]) [nM] | IC50 [7] [nM] | IC95 (MT4 [8]) [nM] | IC95 (MT4 [9]) [nM] | IC50 (Cytochrome P450 2D6) [nM] | half-life [10] [min] | IC50 [11] [nM] | IC50 [12] [nM] | IC95 (MT4 [13]) [nM] | bioavailability [17] [%] | half-life [18] [min] | Clp (Canis familiaris [21]) [mL/min/kg] | AUC (Canis familiaris [27]) [µM·h] | further results
1 | O=C(N[C@H]1c2ccccc2OC[C@H]1O)[C@H](Cc1ccccc1)C[C@H](O)CN1CCN(Cc2ccc(-c3ccncc3)o2)C[C@H]1C(=O)NCC(F)(F)F | 320 | 133 | 5.3 | 5500 | 55 | 1.3 | 31 | 0.6 | 15 | ≤ 8 | 530 | 60 | 0.8 | 0.08 | 31 | – | – | – | – | CL/F [5]: 24.5 mL/min/kg; AUC [14]: 2.6 µM·h
2 | O=C(N[C@H]1c2ccccc2OC[C@H]1O)[C@H](Cc1ccccc1)C[C@H](O)CN1CCN(Cc2ccc(-c3ccccn3)o2)C[C@H]1C(=O)NCC(F)(F)F | 5200 | 655 | – | > 30000 | – | 0.7 | 15 | 0.5 | 31 | ≤ 8 | 29600 | – | 0.4 | – | 15 | 4 | 50 | – | – | Clp (Canis familiaris [15]): 33.5 mL/min/kg; Cmax [16]: 0.9 µM; AUC (Canis familiaris [19]): 0.4 µM·h
3 | CC(C)(c1ccc(-c2ccncc2)o1)N1CCN(C[C@@H](O)C[C@@H](Cc2ccccc2)C(=O)N[C@H]2c3ccccc3OC[C@H]2O)[C@H](C(=O)NCC(F)(F)F)C1 | 10 | 19 | – | 410 | – | 1.2 | – | 0.3 | – | ≤ 8 | 360 | 70 | 0.1 | 0.05 | 12 | – | – | 22.5 | 11.3 | half-life [20]: 91 min; CL/F [22]: 20.4 mL/min/kg; AUC [23]: 9.9 µM·h; bioavailability [24]: 90%; Cmax [25]: 7.3 µM; bioavailability [26]: 100%; Cmax [28]: 4.4 µM
4 | O=C(N[C@H]1c2ccccc2OC[C@H]1O)[C@H](Cc1ccccc1)C[C@H](O)CN1CCN(Cc2ccc(-c3cccnc3)o2)C[C@H]1C(=O)NCC(F)(F)F | 440 | 233 | 0.2 | > 30000 | 2 | 0.7 | – | 0.3 | 15 | ≤ 8 | 6400 | 41 | – | 0.03 | – | – | – | 25.2 | 0.1 | IC95 (MT4 [29]): 15 nM
5 | CC(C)(C)NC(=O)[C@@H]1CN(Cc2cccnc2)CCN1C[C@@H](O)C[C@@H](Cc1ccccc1)C(=O)N[C@H]1c2ccccc2C[C@H]1O.O | – | – | – | – | – | – | > 1000 | – | > 1000 | 50 | – | – | – | – | > 1000 | 72 | 28 | – | – | CL/F [30]: 16 mL/min/kg; AUC [31]: 12.5 µM·h
6 | CC(C)(c1cc2cnccc2o1)N1CCN(C[C@@H](O)C[C@@H](Cc2ccccc2)C(=O)N[C@H]2c3ccccc3OC[C@H]2O)[C@H](C(=O)NCC(F)(F)F)C1 | – | – | – | – | – | 5.2 | 62 | 5.8 | 250 | ≤ 8 | – | – | 1.6 | – | 62 | – | – | – | – | –
